Source: ChEMBL document CHEMBL4002598, “Fusaric acid and analogues as Gram-negative bacterial quorum sensing inhibitors” (Eur J Med Chem, 2017)
pIC50: −log10 of the molar value. In brackets after ≈: the same amount, converted by molar mass. Activity calls are given as the source filed them. The rule behind the calls is not given here.

What was measured:
[1] = Inhibition of LuxR-dependent quorum sensing activity in Escherichia coli harboring reporter plasmid LuxI-GFP assessed as reduction in 3-oxo-C6-HSL-induced GFP expression measured every 15 mins for 14 hrs by fluorescence assay
In short: (§1)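 luxI-gfp E. coli reporter grown 16 h at 37 °C, shaking 180 rpm, then diluted to OD450 0.1 in BT minimal medium with 10% A10, 0.5% glucose and 0.5% Casamino Acids. 3-oxo-C6-HSL added at 10 nM final. Compounds run in triplicate as 2-fold dilutions from 100 μg/ml. GFP (ex 485/em 535) and OD450 read every 15 min for 14 h at 34 °C. IC50 taken from GFP curves.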

[2] = test system: Pseudomonas aeruginosa; assay: Inhibition of LasR-dependent quorum sensing activity in Pseudomonas aeruginosa harboring reporter plasmid lasB-GFP assessed as reduction in GFP expression up to 100 ug/ml measured every 15 mins for 14 hrs by fluorescence assay
In short: (§2)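 P. aeruginosa lasB-gfp and rhlA-gfp reporters, grown 16 h at 37 °C with shaking, then diluted to OD450 0.1 in BT minimal medium (10% A10, 0.5% glucose, 0.5% Casamino Acids). No added signal molecule. Fluorescence at 485/535 nm and growth monitored every 15 min for 14 h at 34 °C. Concentrations up to 100 µg/ml.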

[3] = target: T1, HTH-type quorum-sensing regulator RhlR (Pseudomonas aeruginosa (strain ATCC 15692 / PAO1 / 1C / PRS 101 / LMG12228)) (UniProt P54292); assay: Inhibition of RhlR-dependent quorum sensing activity in Pseudomonas aeruginosa harboring reporter plasmid rhlA-gfp assessed as reduction in GFP expression up to 100 ug/ml measured every 15 mins for 14 hrs by fluorescence assay; in short: as §2
T1 sequence (whole entry): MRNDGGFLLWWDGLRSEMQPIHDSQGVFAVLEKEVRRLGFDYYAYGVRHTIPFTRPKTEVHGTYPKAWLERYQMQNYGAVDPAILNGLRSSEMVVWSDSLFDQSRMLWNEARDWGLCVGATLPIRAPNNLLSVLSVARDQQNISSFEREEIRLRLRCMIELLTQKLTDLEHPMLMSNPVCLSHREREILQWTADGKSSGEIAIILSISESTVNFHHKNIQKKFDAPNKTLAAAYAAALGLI

[4] = test system: Escherichia coli; assay: Growth inhibition of Escherichia coli at 0.39 to 100 ug/ml; in short: as §1
[5] = test system: Saccharomyces cerevisiae; assay: Inhibition of yeast Pma1 at 100 uM preincubated for 30 mins by spectrophotometric method
In short: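 Pma1 purified from Saccharomyces cerevisiae plasma membrane, 0.5 µg per reaction. Enzyme preincubated 30 min at room temperature with 100 µM compound. Reaction buffer: 5 mM ATP, 10 mM MgSO4, 50 mM KNO3, 5 mM NaN3, 3.5 mM molybdate, 20 mM MES-KOH pH 5.9. Run 30 min, then stopped with acidic molybdate/ascorbate/SDS. Released phosphate read at 860 nm after arsenite-citrate treatment (Baginski method).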

[6] = test system: Escherichia coli; assay: Inhibition of LuxR-dependent quorum sensing activity in Escherichia coli harboring reporter plasmid LuxI-GFP assessed as reduction in 3-oxo-C6-HSL-induced GFP expression up to 100 ug/ml measured every 15 mins for 14 hrs by fluorescence assay; in short: as §1
[7] = Inhibition of quorum sensing system in Agrobacterium tumefaciens harboring traG-LacZ reporter fusion measured after 4 hrs by beta-galactosidase reporter gene assay
[8] = test system: Escherichia coli; assay: Inhibition of LuxR-dependent quorum sensing activity in Escherichia coli harboring reporter plasmid LuxI-GFP assessed as reduction in 3-oxo-C6-HSL-induced GFP expression at 6.2 to 50 ug/ml measured every 15 mins for 14 hrs by fluorescence assay

Compound | IC50 [1] | inhibition [2] | inhibition [3] | growth inhibition (GI) [4] | inhibition [5] | inhibition [6] | pIC50 [7] | inhibition [8]
COC(=O)c1ccc(OCC(=O)Nc2ccccc2)cn1 | 64 mg/L (≈ 224 µM) | inactive | inactive | Non-Toxic | inactive |  |  | 
O=C(O)c1ccc(-c2ccnc3ccccc23)cn1 |  | inactive | inactive |  | inactive |  |  | 
C=CCSS/C=C\C[S+]([O-])CC=C (stereo unspecified) [(Z)-Ajoene] | 4 mg/L (≈ 17.1 µM) |  |  |  |  |  |  | 
CCOC(=O)c1ccc(-c2ccc(C)cc2)cn1 |  | inactive | inactive |  | inactive |  |  | 
O=C(O)c1ccc(Br)cn1 |  | inactive | inactive |  | inactive |  |  | 
COC(=O)c1ccc(-c2ccco2)cn1 |  | inactive | inactive |  | inactive |  |  | 
O=C(O)c1ccc(-c2nccs2)cn1 |  | inactive | inactive | Non-Toxic | inactive | inactive |  | 
O=[N+]([O-])c1cc[n+]([O-])cc1 |  |  |  |  |  |  | 3.77 | 
CCCCc1ccc(C(=O)OCC)nc1 | 55 mg/L (≈ 265 µM) | inactive | inactive | Non-Toxic | inactive |  |  | Active
COC(=O)c1ccc(-c2ccnc3ccccc23)cn1 |  | inactive | inactive | Non-Toxic | inactive | inactive |  | 
COC(=O)c1ccc(-c2ccc3cn(C)nc3c2)cn1 |  | inactive | inactive |  | inactive |  |  | 
COc1ccc2c(-c3ccc(C(=O)O)nc3)ccnc2c1 |  | inactive | inactive |  | inactive |  |  | 
COC(=O)c1ccc(Cc2ccccc2)cn1 |  | inactive | inactive |  | inactive |  |  | 
O=C(O)COc1ccc(C(=O)O)nc1 |  | inactive | inactive |  | inactive | inactive |  | 
COC(=O)c1ccc(-c2ccnc3ccc(OC)cc23)cn1 |  | inactive | inactive |  | inactive |  |  | 
COC(=O)c1ccc(-c2nccs2)cn1 |  | inactive | inactive |  | inactive |  |  | 
O=C(O)c1ccc(Cc2ccccc2)cn1 |  | inactive | inactive |  | inactive |  |  | 
COC(=O)c1ccc(-c2ccnc3cc(OC)ccc23)cn1 |  | inactive | inactive |  | inactive |  |  | 
COc1cccc(-c2ccc(C(=O)O)nc2)n1 |  | inactive | inactive |  | inactive |  |  | 
O=C(O)c1ccc(-c2ccccc2)cn1 |  | inactive | inactive |  | inactive |  |  | 
